Laboratory results as given in article PMC10527948 (European journal of pharmacology, 2023).

Assays:
[1] = biological target: T1, membrane-bound ecto-5`-nucleotidase/CD73 (Rattus norvegicus, UniProt P21588); assay: Ecto-5`-nucleotidase/CD73 enzyme assay; type: biochemical; settings: for IC50: Dixon linearization, control primary astrocytes, 1.0 mM AMP; for % inhibition at indicated concentration: value in brackets in the Ki column, concentration not given
T1 sequence (P21588 29-576): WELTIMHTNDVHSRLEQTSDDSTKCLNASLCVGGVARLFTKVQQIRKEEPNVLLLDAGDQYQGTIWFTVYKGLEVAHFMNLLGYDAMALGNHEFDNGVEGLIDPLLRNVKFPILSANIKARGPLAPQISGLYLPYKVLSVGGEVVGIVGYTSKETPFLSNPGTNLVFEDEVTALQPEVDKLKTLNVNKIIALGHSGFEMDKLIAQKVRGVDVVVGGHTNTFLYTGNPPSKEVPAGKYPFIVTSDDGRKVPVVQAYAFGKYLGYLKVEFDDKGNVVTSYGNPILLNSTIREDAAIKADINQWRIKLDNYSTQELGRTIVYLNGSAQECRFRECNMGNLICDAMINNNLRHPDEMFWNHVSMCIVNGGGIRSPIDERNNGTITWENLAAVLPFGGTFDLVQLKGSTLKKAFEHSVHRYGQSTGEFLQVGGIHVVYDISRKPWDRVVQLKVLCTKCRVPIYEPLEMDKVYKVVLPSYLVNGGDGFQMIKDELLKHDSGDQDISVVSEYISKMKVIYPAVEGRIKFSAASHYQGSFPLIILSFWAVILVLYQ
Outline: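 Confluent primary cortical astrocytes from 1-day-old male Wistar rat pups, washed in phosphate-free HEPES/bicarbonate saline, pH 7.4. 15 min preincubation with inhibitor (in water, 1×10−9 to 1×10−3 M); 1.0 mM AMP solution added, 30 min at 37°C; stopped with cold perchloric acid. Pi by malachite green at 620 nm, normalised to BCA protein.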

primary astrocytes [2] = assay: Cell proliferation by double Ki67/DAPI fluorescence staining; type: cell-based, rat; settings: 24 hours
primary astrocytes [3] = assay: Morphometric analysis of GFAP-immunostained astrocytes; type: cell-based, rat; settings: 24 hours
Outline: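 Astrocytes on PLL-coated coverslips treated with inhibitor for 24 h, then prefixed in 4% PFA and blocked in 5% BSA. Stained with rabbit anti-GFAP (1:500), Alexa-555 secondary, and DAPI. Confocal images analysed in ImageJ for cell area and shape descriptors. Mean ± SE from ≥ 22 cells in 3 random fields, ≥ 2 cultures.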

[4] = biological target: T2, CD73 in reactive astrocytes (Rattus norvegicus, UniProt P21588); assay: CD73 enzyme assay in reactive astrocytes stimulated with TNFα or IL-1β; type: biochemical
T2 sequence (P21588 29-576): T1 sequence (P21588 29-576)
Outline: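 Rat primary astrocytes exposed to TNF-α or IL-1β for 24 h, then assayed for AMP hydrolysis (Pi release by malachite green, per mg protein per min). Inhibitor tested at a single 50 μM concentration, or as a 1–250 μM series in cells given 0.1 μg/ml IL-1β. The series was fitted to a four-parameter sigmoid.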

primary astrocytes [5] = assay: MTT assay of cell metabolic activity; type: cell-based, rat
primary astrocytes [6] = assay: Scratch wound migration assay; type: cell-based, rat; settings: 1–100 μM; 8 and 24 hours
C3 = assay: qRT-PCR of inflammatory gene expression in cytokine-treated astrocytes; type: cell-based, rat; settings: 100 ng/ml cytokine, 24 hours
Outline: (§1)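 Confluent rat primary astrocytes in 6-well plates treated with 100 ng/ml TNF-α or IL-1β for 24 h. Total RNA extracted with TRIzol, purity checked by OD260/280, then reverse-transcribed. Gene-specific primers used with Gapdh as internal control; quantified by the 2−ΔCt method, n = 3 separate determinations.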

Lcn = assay: as above; type: cell-based, rat; settings: 100 ng/ml cytokine, 24 hours
Outline: as §1

Nt5e = assay: qRT-PCR of gene expression in cytokine-treated astrocytes; type: cell-based, rat; settings: 100 ng/ml cytokine, 24 hours
Outline: as §1

Compound	IC50 [1]	% inhibition at indicated concentration [1]	Area (μm^2) (primary astrocytes [3]; 100 μM)	Aspect ratio (primary astrocytes [3]; 100 μM)	Circularity (primary astrocytes [3]; 100 μM)	Roundness (primary astrocytes [3]; 100 μM)	Solidity (primary astrocytes [3]; 100 μM)	C3 mRNA abundance (fold-increase in respect to non-stimulated control) (C3)	Lcn mRNA abundance (fold-increase in respect to non-stimulated control) (Lcn)	also measured
Nc1ncnc2c1ncn2[C@@H]1O[C@H](COP(=O)(O)CP(=O)(O)O)[C@@H](O)[C@H]1O [APCP, 5’-(α,β-methylene)diphosphate adenosine, reference compound]	2630 ± 1760 nM	18.6%	3181.9 ± 607.2 μm^2	2.2 ± 0.2	0.49 ± 0.03	0.54 ± 0.07	0.75 ± 0.04	–	–	Ki ([1]; Cheng-Prusoff equation, Km for rat CD73 53.0 ± 4.1 μM): 132 ± 89 nM; effect on proliferation rate (Ki67+/DAPI+) (primary astrocytes [2]; indicated concentrations): no apparent effect
Cn1c(=O)n([C@@H]2O[C@H](COP(=O)(O)CP(=O)(O)O)[C@@H](O)[C@H]2O)cc/c1=N\OCc1ccc(Cl)cc1 [MRS4598]	110 ± 80 nM	53.4%	1861.8 ± 137.5 ^* μm^2	2.7 ± 0.2	0.43 ± 0.03	0.42 ± 0.04	0.77 ± 0.02	–	–	inhibition of CD73 activity at 1×10^−3 M ([1]; 1×10^−3 M inhibitor): complete inhibition; effect on CD73 catalytic activity in reactive astrocytes ([4]; 50 μM, cells treated with TNFα or IL-1β for 24 hours): decreased the catalytic activity of CD73; IC50 ([4]; astrocytes stimulated with 0.1 μg/ml IL-1β, 1–250 μM): 5000 ± 260 nM; effect on formazan formation (MTT) (primary astrocytes [5]; 1 μM, 24 hours): no effect; reduction of formazan formation (MTT) (primary astrocytes [5]; concentrations above 10 μM, 24 hours, no apparent concentration dependence): 40%; cytotoxic effects on primary astrocytes (primary astrocytes [5]; concentrations as low as 1 μM): negligible cytotoxic effects; effect on proliferation rate (Ki67+/DAPI+) (primary astrocytes [2]; 50 μM and 100 μM, vs control (~22%), p < 0.05): modest but significant decrease; Area (μm^2) (primary astrocytes [3]; 10 μM): 3619.4 ± 552.5 μm^2; Aspect ratio (primary astrocytes [3]; 10 μM): 2.3 ± 0.2; Circularity (primary astrocytes [3]; 10 μM): 0.55 ± 0.06; Roundness (primary astrocytes [3]; 10 μM): 0.47 ± 0.04; Solidity (primary astrocytes [3]; 10 μM): 0.84 ± 0.04; effect on astrocyte migration velocity (wound closure) (primary astrocytes [6]): did not affect migration velocity of astrocytes, except at the highest tested concentration of 100 μM
IL-1β: proinflammatory cytokine used to induce the reactive astrocyte phenotype	–	–	–	–	–	–	–	3.13 ± 0.69 fold-increase	24.22 ± 6.21 fold-increase	–
TNFα	–	–	–	–	–	–	–	4.65 ± 2.29 fold-increase	49.04 ± 3.34 fold-increase	Nt5e mRNA abundance (fold-increase in respect to non-stimulated control) (Nt5e): 2.49 ± 0.33 fold-increase
